# Data as given in ChEMBL document CHEMBL4014343 (J Med Chem, 2017).
# Tested on: not listed separately
# Assay: Antiproliferative activity against human LXFL 529L cells after 3 days by SRB assay
# Assay type: functional, cell-based
# Conditions: lxfl 529l
row,Compound,IC50 [µM]
1,CN1CCN(CCO/N=C2/C(=C3/C(=O)Nc4ccccc43)Nc3ccccc32)CC1,0.86

# Target: Insulin-like growth factor 1 receptor (Homo sapiens, UniProt P08069)
# Assay: Inhibition of IGF1R (unknown origin) by ADP-Glo assay
# Conditions: not given
# In short: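 Isolated IGF-1R activity measured by luminescent ADP-Glo readout per manufacturer's protocol; IC50 from concentration-response (mean ± deviation reported).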
# Insulin-like growth factor 1 receptor, sequence (P08069 31-736 limits assumed): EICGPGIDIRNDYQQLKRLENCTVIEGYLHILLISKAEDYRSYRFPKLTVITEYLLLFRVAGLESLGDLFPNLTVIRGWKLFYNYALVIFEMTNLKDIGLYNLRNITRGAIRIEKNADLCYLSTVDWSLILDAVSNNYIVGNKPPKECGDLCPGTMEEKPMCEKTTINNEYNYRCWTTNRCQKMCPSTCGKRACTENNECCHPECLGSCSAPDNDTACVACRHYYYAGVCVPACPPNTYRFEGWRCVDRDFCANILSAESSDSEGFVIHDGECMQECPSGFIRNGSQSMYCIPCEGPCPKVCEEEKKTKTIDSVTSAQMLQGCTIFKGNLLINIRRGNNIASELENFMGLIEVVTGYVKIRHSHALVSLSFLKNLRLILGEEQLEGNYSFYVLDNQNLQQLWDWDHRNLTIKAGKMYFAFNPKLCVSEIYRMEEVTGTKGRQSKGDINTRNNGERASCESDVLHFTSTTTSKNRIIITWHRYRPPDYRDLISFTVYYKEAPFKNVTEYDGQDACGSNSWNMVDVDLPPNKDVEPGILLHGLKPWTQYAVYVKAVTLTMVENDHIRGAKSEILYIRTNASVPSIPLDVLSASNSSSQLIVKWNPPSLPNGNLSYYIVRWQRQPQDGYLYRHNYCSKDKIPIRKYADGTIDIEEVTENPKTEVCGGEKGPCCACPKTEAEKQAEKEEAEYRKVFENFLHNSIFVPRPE
# Insulin-like growth factor 1 receptor, sequence (P08069 741-1367 limits assumed): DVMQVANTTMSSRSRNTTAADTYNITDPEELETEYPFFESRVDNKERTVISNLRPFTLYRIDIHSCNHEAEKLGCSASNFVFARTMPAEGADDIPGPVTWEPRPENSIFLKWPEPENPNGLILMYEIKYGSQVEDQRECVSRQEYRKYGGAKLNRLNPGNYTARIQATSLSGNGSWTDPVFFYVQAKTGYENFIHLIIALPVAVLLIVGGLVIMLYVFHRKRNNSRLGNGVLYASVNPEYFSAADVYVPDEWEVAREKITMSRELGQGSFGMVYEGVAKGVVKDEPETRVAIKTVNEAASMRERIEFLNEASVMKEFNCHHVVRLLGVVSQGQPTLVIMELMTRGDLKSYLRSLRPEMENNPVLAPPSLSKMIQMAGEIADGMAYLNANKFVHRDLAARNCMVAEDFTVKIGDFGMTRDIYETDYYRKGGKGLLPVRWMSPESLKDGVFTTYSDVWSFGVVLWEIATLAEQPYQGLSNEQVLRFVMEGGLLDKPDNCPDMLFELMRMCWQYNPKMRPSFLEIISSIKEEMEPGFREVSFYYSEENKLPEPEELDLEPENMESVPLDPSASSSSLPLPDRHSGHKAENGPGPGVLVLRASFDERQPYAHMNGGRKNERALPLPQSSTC
row,IC50 [µM],Compound
1,5.3,O=C1Nc2ccccc2/C1=C1/Nc2ccccc2/C1=N\O

# Tested on: MCF7
# Assay: Antiproliferative activity against human MCF7 cells after 3 days by SRB assay
# Assay type: functional, cell-based
# Conditions: Homo sapiens, MCF7, 72 h
row,IC50 [µM],Compound
1,> 100,O=C1Nc2ccc(C(=O)O)cc2/C1=C1/Nc2ccc(C(=O)O)cc2C1=O
2,3.6,O=C1Nc2ccccc2/C1=C1/Nc2ccc(O)cc2/C1=N\O
3,0.025,CC(C)C[C@H](NC(=O)[C@H](Cc1ccccc1)NC(=O)c1cnccn1)B(O)O [BORTEZOMIB]
4,17.9,CN1CCN(C(=O)c2ccc3c(c2)C(=O)/C(=C2/C(=O)Nc4ccccc42)N3)CC1
5,7.6,Nc1ccc2c(c1)C(=O)/C(=C1/C(=O)Nc3ccccc31)N2
6,0.89,COc1ccc2c(c1)/C(=C1/Nc3ccccc3/C1=N\OCCN1CCN(C)CC1)C(=O)N2.Cl
7,5.43,CN(C)CCNC(=O)c1ccc2c(c1)C(=O)/C(=C1/C(=O)Nc3ccccc31)N2
8,10.7,O=C1Nc2ccccc2/C1=C1/Nc2ccc(O)cc2C1=O
9,10,CN1CCN(c2ccc(NC(=O)c3ccc4c(c3)C(=O)/C(=C3/C(=O)Nc5ccccc53)N4)cc2)CC1
10,6,COc1ccc2c(c1)C(=O)/C(=C1/C(=O)Nc3ccc(OC)cc31)N2

row,Compound,IC50 [µM]
1,CN1CCN(CCO/N=C2/C(=C3/C(=O)Nc4ccccc43)Nc3ccccc32)CC1,0.8

# Tested on: not listed separately
# Assay: Solubility of the compound in water by spectrophotometric method
# Assay type: physicochemical
# Conditions: not given
# In short: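 Ethanol standard solutions define absorbance maxima; aqueous solubility then quantified spectrophotometrically at that maximum by calibration.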
row,solubility [µg/mL],Compound
1,0.6,O=C1Nc2ccc(C(=O)O)cc2/C1=C1/Nc2ccc(C(=O)O)cc2C1=O
2,2.7,O=C1Nc2ccccc2/C1=C1/Nc2ccc(O)cc2/C1=N\O
3,< 1,O=C1Nc2ccccc2/C1=C1/Nc2ccc(C(=O)O)cc2/C1=N\O
4,0.12,O=C1Nc2ccccc2/C1=C1/Nc2ccccc2/C1=N\O
5,23.9,CN1CCN(C(=O)c2ccc3c(c2)C(=O)/C(=C2/C(=O)Nc4ccccc42)N3)CC1
6,< 0.1,O=C1Nc2ccccc2/C1=C1/Nc2ccc([N+](=O)[O-])cc2C1=O
7,278,O=C1Nc2ccccc2/C1=C1/Nc2ccc(C(=O)O)cc2C1=O
8,> 25000,COc1ccc2c(c1)/C(=C1/Nc3ccccc3/C1=N\OCCN1CCN(C)CC1)C(=O)N2.Cl
9,16.1,CN(C)CCNC(=O)c1ccc2c(c1)C(=O)/C(=C1/C(=O)Nc3ccccc31)N2
10,7.3,O=C1Nc2ccccc2/C1=C1/Nc2ccc(O)cc2C1=O
11,4.2,CN1CCN(c2ccc(NC(=O)c3ccc4c(c3)C(=O)/C(=C3/C(=O)Nc5ccccc53)N4)cc2)CC1

row,Compound,solubility [µg/mL]
1,CN1CCN(CCO/N=C2/C(=C3/C(=O)Nc4ccccc43)Nc3ccccc32)CC1,2
